As usually defined, the IC50 is the concentration at which inhibition is half-maximal.

20 molecules from ChEMBL document CHEMBL3877287, “Analogue based drug design, synthesis, molecular docking and anticancer evaluation of novel chromene sulfonamide hybrids as aromatase inhibitors and apoptosis enhancers” (Eur J Med Chem, 2016) can be followed below.

Each structure is given as a SMILES string.

Data set [1] addresses T1, Aromatase (Homo sapiens, UniProt P11511).
T1 sequence (P11511 whole entry): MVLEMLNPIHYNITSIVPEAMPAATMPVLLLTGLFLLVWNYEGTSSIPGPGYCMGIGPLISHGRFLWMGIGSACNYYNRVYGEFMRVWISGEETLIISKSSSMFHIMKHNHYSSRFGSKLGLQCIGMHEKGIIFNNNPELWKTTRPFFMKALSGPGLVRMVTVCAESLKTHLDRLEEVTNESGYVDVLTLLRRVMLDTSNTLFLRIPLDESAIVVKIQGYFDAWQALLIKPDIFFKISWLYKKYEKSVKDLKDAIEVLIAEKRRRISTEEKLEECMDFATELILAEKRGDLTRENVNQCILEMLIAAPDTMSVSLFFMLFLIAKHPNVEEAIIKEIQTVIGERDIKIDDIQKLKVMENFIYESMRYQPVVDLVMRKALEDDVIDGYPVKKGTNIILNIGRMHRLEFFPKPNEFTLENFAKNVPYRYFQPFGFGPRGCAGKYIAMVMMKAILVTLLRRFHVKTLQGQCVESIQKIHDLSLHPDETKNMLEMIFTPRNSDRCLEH
In words: Inhibition of aromatase activity in human T47D cells at 100 uL after 24 hrs. It is filed as cell-based. Set-up: concentration or dose not given beside the values. An outline of the steps: (§1)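 T47D cells in RPMI 1640 with 10% FBS and 1% penicillin-streptomycin, seeded at 1.2–1.8 × 10,000 cells/well in 100 µL medium plus 100 µL compound. Cells treated 24 h, including serial dilutions for IC50. Aromatase (CYP19A1) then measured with a human ELISA kit.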

A short description of data set [2]: Cytotoxicity against human T47D cells after 48 hrs by sulforhodamine B assay. In kind it is functional, cell-based. The method in brief:
(§2)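 Cells grown in RPMI 1640 with 10% heat-inactivated FBS and 1% penicillin-streptomycin-amphotericin B at 37 °C, 5% CO2, passages 5–20. Plated at 10⁴ cells/well with 24 h recovery. Exposed to 5, 12, 25 and 50 μmol/L from DMSO stock (final DMSO <0.1%), triplicate wells, 48 h. TCA-fixed, SRB-stained, read by ELISA reader. IC50 fitted with Hill-type equation.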
(In general: In SRB staining, fixed cells bind dye roughly in proportion to their protein.)

Data set [3] in a line: Induction of apoptosis in human T47D cells assessed as upregulation of caspase 9 at IC50 after 48 hrs by ELISA method relative to control. It is filed as functional, cell-based. An outline of the steps: (§3)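 Cells grown in RPMI 1640 with 10% FBS at 37 °C, plated at 1.2–1.8 × 10,000 cells/well and exposed to compound for 48 h. Lysed in cell extraction buffer, diluted in standard diluent. Caspase-8 and caspase-9 measured separately by human ELISA, absorbance 450 nm. Fold versus control.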
In general terms: An ELISA detects its analyte on a solid surface through an enzyme-linked reagent.

For data set [4], the system named is T47D. In words: Induction of apoptosis in human T47D cells assessed as Bcl2 level at IC50 (reference value: 568019 IU/ml). In kind it is functional.
Data set [5] in a line: Induction of apoptosis in human T47D cells assessed as upregulation of caspase 8 at IC50 after 48 hrs by ELISA method relative to control. It is filed as functional, cell-based. An outline of the steps:
as §3

Data set [6] deals with T47D. In words: Induction of apoptosis in human T47D cells assessed as Bcl-xl level at IC50 (reference value: 754565 IU/ml). It is filed as functional.
Data set [7] has as its system T47D. In words: Induction of apoptosis in human T47D cells assessed as Bax level at IC50 (reference value: 24.6 IU/ml). It is filed as functional.
Data set [8] deals with T47D. In words: Induction of apoptosis in human T47D cells assessed as decrease in Bcl-xl level at IC50 relative to control. In kind it is functional.
Data set [9] deals with T47D. In words: Induction of apoptosis in human T47D cells at 9.2 uM by propidium iodide staining based cytometry (reference value: 2.13%). It is filed as functional.
In data set [10] the test system is T47D. In words: Induction of apoptosis in human T47D cells assessed as increase in Bax/Bcl2 ratio at IC50 relative to control. It is filed as functional.
A short description of data set [11]: Cell cycle arrest in human T47D cells assessed as G2/M phase accumulation at 9.2 uM by propidium iodide staining based cytometry (reference value: 15.81%). It is filed as functional. The method in brief:
(§4)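 T47D cells exposed to test compound at 9.2 μM. Cells stained with propidium iodide per kit procedure and run on a DNA cytometer. PBMCs of known DNA content served as reference for DNA index. Percent of cells in G1, S and G2/M phases compared with untreated control.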

Data set [12] can be described thus: Cytotoxicity against human 184A1 cells after 48 hrs by sulforhodamine B assay. It is filed as toxicity, cell-based. The method in brief: as §2
Data set [13] concerns the target T1, Aromatase. In words: Inhibition of aromatase activity in human T47D cells after 24 hrs. In kind it is cell-based. The method in brief:
as §1

In data set [14] the test system is T47D. In words: Induction of apoptosis in human T47D cells assessed as decrease in Bcl2 level at IC50 relative to control. It is filed as functional.
The nature of data set [15]: Cell cycle arrest in human T47D cells assessed as S phase accumulation at 9.2 uM by propidium iodide staining based cytometry (reference value: 17.14%). In kind it is functional. An outline of the steps:
as §4

The nature of data set [16]: Cell cycle arrest in human T47D cells assessed as G1 phase accumulation at 9.2 uM by propidium iodide staining based cytometry (reference value: 64.92%). In kind it is functional. An outline of the steps: as §4
Data set [17] in a line: Induction of apoptosis in human T47D cells assessed as upregulation of active caspase 3 level at IC50 by immunoassay relative to control. In kind it is functional, cell-based. An outline of the steps: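 Cells washed with PBS and lysed in extraction buffer with protease inhibitors (1 mL per 10⁷ cells). Lysate diluted just before assay. Active caspase-3 measured by human sandwich immunoassay with absorbance at 450 nm read within 30 min. Expressed as fold versus control cells.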

The nature of data set [18]: Induction of apoptosis in human T47D cells assessed as upregulation of active caspase 3 level by immunoassay relative to letrozole. It is filed as functional, cell-based.

In the case of `Cc1cc(NS(=O)(=O)c2ccc(N/C=C\C(=O)c3cc4ccccc4oc3=O)cc2)on1`, on Aromatase [1], the “inhibition (INH)” value amounted to 28%. In data set [2], half-maximal inhibition (IC50) was put at 75.6 µM.

Turning to `COc1cc(NS(=O)(=O)c2ccc(N/C=C\C(=O)c3cc4ccccc4oc3=O)cc2)nc(OC)n1`, the “inhibition (INH)” value against Aromatase [1] was 44%. In addition, half-maximal inhibition in data set [2] (IC50) required 37.8 µM.

Regarding `Cc1noc(NS(=O)(=O)c2ccc(N/C=C\C(=O)c3cc4ccccc4oc3=O)cc2)c1C`, on Aromatase [1], the “inhibition (INH)” value came out at 20%. In addition, in data set [2], half-maximal inhibition (IC50) was put at 68.4 µM.

In [2], `O=C(C=CNc1ccc(S(=O)(=O)c2ccc(NC=CC(=O)c3cc4ccccc4oc3=O)cc2)cc1)c1cc2ccccc2oc1=O` yielded an IC50 of 70.3 µM.

Take `O=C(/C=C\Nc1ccc(S(=O)(=O)Nc2ccc3cn[nH]c3c2)cc1)c1cc2ccccc2oc1=O`: in [2], the midpoint of inhibition, the IC50, lay at 96.5 µM.

The molecule `NS(=O)(=O)c1ccc(N/C=C\C(=O)c2cc3ccccc3oc2=O)cc1` returned an IC50 in [2] of 109 µM.

For the molecule `Cc1cc(NS(=O)(=O)c2ccc(N/C=C\C(=O)c3cc4ccccc4oc3=O)cc2)nc(C)n1`, in data set [2], the IC50 came to 100 µM.

In [2], `Nc1ccc(S(=O)(=O)c2ccc(N/C=C\C(=O)c3cc4ccccc4oc3=O)cc2)cc1` returned a half-inhibitory concentration (IC50) of 91.9 µM.

As to `O=C(/C=C\Nc1ccc(S(=O)(=O)Nc2ccnn2-c2ccccc2)cc1)c1cc2ccccc2oc1=O`, the fold change (FC) stood at 10 in data set [3]; 40 in data set [5]; 1965 with T47D [8]; 33000 in the data set with T47D [10]; 369 with T47D [14]; 45 in data set [17]. The fold change (FC) in data set [18] stood at 3. In addition, the Activity is 1540 IU/ml with T47D [4]; 384 IU/ml in the data set on T47D [6]; 402127 IU/ml with T47D [7]; 31.7% in the data set on T47D [9]; 44.5% in data set [11]; 14.6% in [15]. Moreover, in [16], the Activity turned out to be 9.2%. Further, the “inhibition (INH)” value on Aromatase [1] came to 70%. Moreover, the IC50 at 48 h in [12] was determined as 184 µM. The results for the IC50 (against Aromatase [13]; in [2]) were 5.09 µM and 9.2 µM, respectively.

Consider `COc1cccc2c1C(=O)c1c(O)c3c(c(O)c1C2=O)C[C@@](O)(C(=O)CO)C[C@@H]3O[C@H]1C[C@H](N)[C@H](O)[C@H](C)O1` [DOXORUBICIN], for which, in data set [2], inhibition was half-maximal at 9.8 µM (IC50).

Take `N=C(N)NS(=O)(=O)c1ccc(N/C=C\C(=O)c2cc3ccccc3oc2=O)cc1`: the “inhibition (INH)” value on Aromatase [1] was 30%. The same molecule displayed an IC50 in data set [2] of 87.6 µM.

`O=C(/C=C\Nc1ccc(S(=O)(=O)Nc2ccccn2)cc1)c1cc2ccccc2oc1=O`: the “inhibition (INH)” value against Aromatase [1] was found to be 65%. Further, the IC50 at Aromatase [13] came out at 12.5 µM; in data set [2], 37.6 µM.

As to `Cc1nnc(NS(=O)(=O)c2ccc(N/C=C\C(=O)c3cc4ccccc4oc3=O)cc2)s1`, the IC50 in data set [2] was found to be 94 µM.

For `O=C(/C=C\Nc1ccc(S(=O)(=O)Nc2ncccn2)cc1)c1cc2ccccc2oc1=O`, the “inhibition (INH)” value on Aromatase [1] was found to be 41%. In addition, the IC50 in data set [2] turned out to be 75.2 µM.

For `COc1cnc(NS(=O)(=O)c2ccc(N/C=C\C(=O)c3cc4ccccc4oc3=O)cc2)nc1`, the fold change (FC) amounted to 9.91 in [3]; 21.8 in data set [5]; 111.35 in the data set with T47D [8]; 5936 with T47D [10]; 819.65 with T47D [14]; 20.6 in data set [17]. Also, the fold change (FC) in data set [18] was 1.3. The Activity is recorded as 693 IU/ml with T47D [4], 6776 IU/ml in the data set on T47D [6] and 176887 IU/ml with T47D [7]. For the same molecule, the “inhibition (INH)” value on Aromatase [1] is 81%. The IC50 at 48 h in data set [12] was 172 µM. For the same molecule, the IC50 at Aromatase [13] came to 6.07 µM; in data set [2] it was 8.8 µM.

In the case of `Cc1cc(C)nc(NS(=O)(=O)c2ccc(N/C=C\C(=O)c3cc4ccccc4oc3=O)cc2)n1`, at Aromatase [1], the “inhibition (INH)” value is 30%. Besides, in [2], the midpoint of inhibition, the IC50, lay at 62.2 µM.

With `COc1ncnc(NS(=O)(=O)c2ccc(N/C=C\C(=O)c3cc4ccccc4oc3=O)cc2)c1OC`, the “inhibition (INH)” value on Aromatase [1] turned out to be 69%. Also, the results for the IC50 (against Aromatase [13]; in data set [2]) were 4.66 µM and 9.8 µM, respectively.

On to `Cc1ccnc(NS(=O)(=O)c2ccc(N/C=C\C(=O)c3cc4ccccc4oc3=O)cc2)n1`, for which, at Aromatase [1], the “inhibition (INH)” value was determined as 67%. The IC50 against Aromatase [13] amounted to 9.52 µM; in data set [2], 24.5 µM.

`O=C(/C=C\Nc1ccc(S(=O)(=O)Nc2cnc3ccccc3n2)cc1)c1cc2ccccc2oc1=O` displayed an IC50 in [2] of 86.9 µM.

For `CN(C)/C=C/C(=O)c1cc2ccccc2oc1=O`, 146 µM corresponded to half-maximal inhibition in [2] (IC50).
